What was measured:
[1] = test system: A-427; experiment: Cytotoxicity against human A427 cells at 20 uM after 96 hrs by crystal violet staining relative to control; type: functional
Procedure, shortened: (§1)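 Cell lines from DSMZ (German collection). Cells exposed to 20 µM test substance at 37 °C for 96 h; medium removed and adherent (living) cells stained with crystal violet. Growth given as % of untreated control; averages of two independent experiments.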

[2] = test system: RT-4; experiment: Cytotoxicity against human RT4 cells at 20 uM after 96 hrs by crystal violet staining relative to control; type: functional; procedure, shortened: as §1
[3] = test system: A-427; experiment: Cytotoxicity against human A427 cells after 96 hrs by crystal violet staining relative to control; type: functional, cell-based; settings: A-427, 96 h
Procedure, shortened: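 Crystal violet microtiter assay, 96 h exposure at 37 °C. Five serial dilutions from DMF stock solutions; concentrations giving T/C between 10% and 90% used, and IC50 calculated by least-squares analysis of dose–response curves.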

[4] = test system: 5637; experiment: Cytotoxicity against human 5637 cells at 20 uM after 96 hrs by crystal violet staining relative to control; type: functional; procedure, shortened: as §1
[5] = organism: Sus scrofa; experiment: Displacement of [3H]MK-801 from NMDA receptor in pig brain cortex at 1 uM
[6] = target: Sigma non-opioid intracellular receptor 1 (Cavia porcellus, UniProt Q60492); experiment: Displacement of [3H](+)-pentazocine from opioid sigma1 receptor in guinea pig brain homogenate; type: tissue-based
Procedure, shortened: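 Non-specific binding with 10 µM unlabeled (+)-pentazocine. Filtration, scintillation counting; IC50 by nonlinear regression, Ki by Cheng–Prusoff; triplicates, mean ± SEM of three independent experiments.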

[7] = Displacement of [3H][…] from opioid sigma2 receptor in rat liver homogenate in presence of (+)-pentazocine; type: tissue-based
Procedure, shortened: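 Rat liver membranes (about 100 µg protein, 50 mM Tris pH 8.0) incubated 180 min at room temperature with six concentrations of test compound, 3 nM [3H]-ditolylguanidine (Kd 17.9 nM) and 500 nM (+)-pentazocine. […] IC50 by nonlinear regression, Ki by Cheng–Prusoff; triplicates, mean ± SEM of three experiments.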

[8] = test system: MCF7; experiment: Cytotoxicity against human MCF7 cells after 96 hrs at 20 uM by crystal violet staining relative to control; type: functional; procedure, shortened: as §1
[9] = test system: DAN-G; experiment: Cytotoxicity against human DAN-G cells after 96 hrs at 20 uM by crystal violet staining relative to control; type: functional; procedure, shortened: as §1
[10] = Cytotoxicity against human LCLC-103H cells at 20 uM after 96 hrs by crystal violet staining relative to control; type: functional; procedure, shortened: as §1
[11] = Selectivity ratio of Ki for rat sigma2 receptor to Ki for guinea pig sigma1 receptor
[12] = target: Sigma non-opioid intracellular receptor 1 (Cavia porcellus) (UniProt Q60492); experiment: Displacement of [3H](+)-pentazocine from opioid sigma1 receptor in guinea pig brain homogenate at 1 uM; type: tissue-based
Procedure, shortened: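 Guinea pig brain membranes (about 75 µg protein, 50 mM Tris pH 7.4) with 2 nM [3H]-(+)-pentazocine, 180 min at 37 °C. Test compound at 1 µM; inhibition of radioligand binding reported. Non-specific binding with 10 µM unlabeled (+)-pentazocine; filtration and scintillation counting.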

Sigma non-opioid intracellular receptor 1, sequence (Q60492 whole entry): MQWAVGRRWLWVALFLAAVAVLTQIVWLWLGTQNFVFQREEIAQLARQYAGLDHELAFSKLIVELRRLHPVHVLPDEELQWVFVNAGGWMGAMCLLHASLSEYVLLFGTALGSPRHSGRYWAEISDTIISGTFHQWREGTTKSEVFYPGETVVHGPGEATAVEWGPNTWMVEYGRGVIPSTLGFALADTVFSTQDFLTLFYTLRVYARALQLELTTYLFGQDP
Sigma non-opioid intracellular receptor 1 (Cavia porcellus), sequence (Q60492 whole entry): as above

Row | SMILES | Activity [1] | Activity [2] | IC50 [3] | Activity [4] | Activity [5] | Ki [6] | Ki [7] | Activity [8] | Activity [9] | Activity [10] | Ratio [11] | inhibition [12]
1 | C=CCN1C[C@@H]2[C@@H](OC)CC[C@H]1CN2Cc1ccc(OC)cc1 | 45% | 89% | 16.4 µM | 95% | < 25% | 3.5 µM | 2.1 µM | 80% | 95% | 99% | – | –
2 | C=CCN1C[C@@H]2[C@@H](OC)CC[C@H]1CN2Cc1ccc(OC)cc1OC | 36% | 68% | 27.1 µM | 102% | < 25% | 5.74 µM | 7.66 µM | 84% | 101% | 78% | – | –
3 | C=CCN1C[C@H]2[C@H](OC)CC[C@@H]1CN2Cc1ccc(OC)cc1 | 48% | 94% | 20.4 µM | 81% | < 25% | 8.28 µM | 22.4 µM | 84% | 95% | 107% | – | –
4 | C=CCN1C[C@@H]2CCC[C@H]1CN2Cc1ccc(OC)cc1 | 42% | 65% | – | 87% | < 25% | 0.011 µM | 0.203 µM | 65% | 92% | 91% | 20 | –
5 | C=CCN1C[C@H]2[C@@H](O)CC[C@@H]1CN2Cc1ccc(OC)cc1 | 90% | 107% | – | 104% | < 25% | 0.343 µM | 1.21 µM | 99% | 100% | 111% | 4 | –
6 | C=CCN1C[C@H]2[C@@H](OC)CC[C@@H]1CN2Cc1ccc(OC)cc1OC | 49% | 87% | 18.9 µM | 63% | < 25% | – | 13.5 µM | 79% | 84% | 98% | – | 37%

Reference: ChEMBL document CHEMBL1140857 (Bioorg Med Chem, 2009)
